Results from ChEMBL document CHEMBL4627265, “Optimization of 8-oxoadenines with toll-like-receptor 7 and 8 activity” (Bioorg Med Chem Lett, 2020).
Calls of active or inactive are those of the source. The rule behind the calls is not given here.

Tests used:
Assay type in all cases: cell-based
Toll-like receptor 7 = target: T1, Toll-like receptor 7 (Homo sapiens, UniProt Q9NYK1); assay: Agonist activity at human TLR7 expressed in HEK293 cells assessed as induction of NFKappaB activity after 24 hrs by SEAP reporter gene assay
T1 sequence (Q9NYK1 whole entry): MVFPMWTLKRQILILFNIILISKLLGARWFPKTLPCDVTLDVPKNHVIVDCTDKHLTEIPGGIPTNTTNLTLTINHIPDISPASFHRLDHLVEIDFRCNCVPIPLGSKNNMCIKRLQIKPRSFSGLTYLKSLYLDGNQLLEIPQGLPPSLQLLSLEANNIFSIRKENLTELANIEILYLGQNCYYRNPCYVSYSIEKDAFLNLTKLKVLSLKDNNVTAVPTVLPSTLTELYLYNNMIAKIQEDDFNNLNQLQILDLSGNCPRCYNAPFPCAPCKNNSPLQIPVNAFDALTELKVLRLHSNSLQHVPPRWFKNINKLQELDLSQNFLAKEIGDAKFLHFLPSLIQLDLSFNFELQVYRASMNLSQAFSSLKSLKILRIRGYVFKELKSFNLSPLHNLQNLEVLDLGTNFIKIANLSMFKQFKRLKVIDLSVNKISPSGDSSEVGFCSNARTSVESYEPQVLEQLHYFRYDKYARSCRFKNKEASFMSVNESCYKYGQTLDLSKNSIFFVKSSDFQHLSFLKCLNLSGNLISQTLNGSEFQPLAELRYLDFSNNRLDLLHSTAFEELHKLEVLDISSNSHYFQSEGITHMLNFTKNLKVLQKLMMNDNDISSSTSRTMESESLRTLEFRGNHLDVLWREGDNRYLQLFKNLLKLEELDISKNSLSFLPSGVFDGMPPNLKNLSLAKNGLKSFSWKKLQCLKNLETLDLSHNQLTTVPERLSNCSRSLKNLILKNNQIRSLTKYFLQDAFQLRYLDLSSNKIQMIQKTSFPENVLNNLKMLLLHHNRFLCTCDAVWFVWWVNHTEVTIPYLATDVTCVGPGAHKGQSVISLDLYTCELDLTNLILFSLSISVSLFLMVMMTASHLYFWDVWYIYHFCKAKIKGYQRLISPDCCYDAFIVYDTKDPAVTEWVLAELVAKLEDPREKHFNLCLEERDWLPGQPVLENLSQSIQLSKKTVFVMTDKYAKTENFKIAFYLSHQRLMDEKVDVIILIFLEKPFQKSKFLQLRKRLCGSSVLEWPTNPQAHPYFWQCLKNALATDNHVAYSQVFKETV
Outline: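 HEK293 cells stably transfected with hTLR7 or hTLR8 plus an NFκB-driven SEAP reporter, treated 24 h with compound over a μM range; SEAP secretion read out. EC50 as mean ± SD of three (TLR7) or four (TLR8) independent experiments.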

[1] = target: T2, Toll-like receptor 7 (Homo sapiens) (UniProt Q9NYK1); assay: Agonist activity at TLR7 in human PBMC assessed as IFNalpha stimulation at 10 uM
T2 sequence (whole entry): T1 sequence (Q9NYK1 whole entry)
Outline: (§1)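 IFNα secretion by hPBMCs across a μM dose range; MEC = lowest dose tested inducing cytokine, PC = dose giving highest level, PL = peak level at 10 μM. Data representative of one of three independent donors.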

[2] = target: T2, Toll-like receptor 7 (Homo sapiens); assay: Agonist activity at TLR7 in human PBMC assessed as induction of plasmacytoid dendritic cell maturation by measuring MHC-1 level at 0.1 uM after 6 hrs by flow cytometry
Outline: (§2)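 hPBMCs stimulated 6 h at a single 0.1 μM dose; HLA-DR, MHC-I, CD80 and CD86 on mDCs and pDCs measured by flow cytometry, expressed as fold change versus unstimulated cells. Mean ± SD of three independent experiments in three different donors.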

[3] = target: T2, Toll-like receptor 7 (Homo sapiens); assay: Agonist activity at TLR7 in human PBMC assessed as induction of plasmacytoid dendritic cell maturation by measuring CD86 level at 0.1 uM after 6 hrs by flow cytometry; outline: as §2
[4] = target: T2, Toll-like receptor 7 (Homo sapiens); assay: Agonist activity at TLR7 in human PBMC assessed as induction of plasmacytoid dendritic cell maturation by measuring CD80 level at 0.1 uM after 6 hrs by flow cytometry; outline: as §2
[5] = target: Toll-like receptor 3 (Homo sapiens) (UniProt O15455); assay: Agonist activity at human TLR3 expressed in HEK293 cells by SEAP reporter gene assay
Chain of Toll-like receptor 3 (Homo sapiens) (O15455 whole entry): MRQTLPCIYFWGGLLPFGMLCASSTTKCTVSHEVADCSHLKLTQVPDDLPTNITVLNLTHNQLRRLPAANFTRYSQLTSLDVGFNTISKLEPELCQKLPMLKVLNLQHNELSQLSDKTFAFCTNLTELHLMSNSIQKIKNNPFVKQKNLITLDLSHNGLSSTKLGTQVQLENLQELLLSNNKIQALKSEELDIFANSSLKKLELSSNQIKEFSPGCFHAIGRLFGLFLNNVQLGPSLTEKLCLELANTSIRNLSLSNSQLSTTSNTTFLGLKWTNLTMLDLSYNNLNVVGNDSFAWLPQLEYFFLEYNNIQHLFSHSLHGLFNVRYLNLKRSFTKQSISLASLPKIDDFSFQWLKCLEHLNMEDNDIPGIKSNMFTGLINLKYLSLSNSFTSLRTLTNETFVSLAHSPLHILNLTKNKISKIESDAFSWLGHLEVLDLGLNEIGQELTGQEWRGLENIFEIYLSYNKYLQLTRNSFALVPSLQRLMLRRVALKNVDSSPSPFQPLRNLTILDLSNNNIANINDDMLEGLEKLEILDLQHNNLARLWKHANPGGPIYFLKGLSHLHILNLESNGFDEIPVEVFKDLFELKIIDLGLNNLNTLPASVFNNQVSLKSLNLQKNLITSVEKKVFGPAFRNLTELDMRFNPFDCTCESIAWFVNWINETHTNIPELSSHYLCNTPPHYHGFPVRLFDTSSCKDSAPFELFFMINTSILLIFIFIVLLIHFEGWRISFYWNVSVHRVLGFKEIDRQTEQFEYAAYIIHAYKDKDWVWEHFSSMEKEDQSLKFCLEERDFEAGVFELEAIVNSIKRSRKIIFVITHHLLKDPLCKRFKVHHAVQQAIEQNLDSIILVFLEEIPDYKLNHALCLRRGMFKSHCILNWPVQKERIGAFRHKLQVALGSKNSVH

[6] = target: T3, Toll-like receptor 9 (Homo sapiens) (UniProt Q9NR96); assay: Agonist activity at human TLR9 expressed in HEK293 cells by SEAP reporter gene assay
T3 sequence (whole entry): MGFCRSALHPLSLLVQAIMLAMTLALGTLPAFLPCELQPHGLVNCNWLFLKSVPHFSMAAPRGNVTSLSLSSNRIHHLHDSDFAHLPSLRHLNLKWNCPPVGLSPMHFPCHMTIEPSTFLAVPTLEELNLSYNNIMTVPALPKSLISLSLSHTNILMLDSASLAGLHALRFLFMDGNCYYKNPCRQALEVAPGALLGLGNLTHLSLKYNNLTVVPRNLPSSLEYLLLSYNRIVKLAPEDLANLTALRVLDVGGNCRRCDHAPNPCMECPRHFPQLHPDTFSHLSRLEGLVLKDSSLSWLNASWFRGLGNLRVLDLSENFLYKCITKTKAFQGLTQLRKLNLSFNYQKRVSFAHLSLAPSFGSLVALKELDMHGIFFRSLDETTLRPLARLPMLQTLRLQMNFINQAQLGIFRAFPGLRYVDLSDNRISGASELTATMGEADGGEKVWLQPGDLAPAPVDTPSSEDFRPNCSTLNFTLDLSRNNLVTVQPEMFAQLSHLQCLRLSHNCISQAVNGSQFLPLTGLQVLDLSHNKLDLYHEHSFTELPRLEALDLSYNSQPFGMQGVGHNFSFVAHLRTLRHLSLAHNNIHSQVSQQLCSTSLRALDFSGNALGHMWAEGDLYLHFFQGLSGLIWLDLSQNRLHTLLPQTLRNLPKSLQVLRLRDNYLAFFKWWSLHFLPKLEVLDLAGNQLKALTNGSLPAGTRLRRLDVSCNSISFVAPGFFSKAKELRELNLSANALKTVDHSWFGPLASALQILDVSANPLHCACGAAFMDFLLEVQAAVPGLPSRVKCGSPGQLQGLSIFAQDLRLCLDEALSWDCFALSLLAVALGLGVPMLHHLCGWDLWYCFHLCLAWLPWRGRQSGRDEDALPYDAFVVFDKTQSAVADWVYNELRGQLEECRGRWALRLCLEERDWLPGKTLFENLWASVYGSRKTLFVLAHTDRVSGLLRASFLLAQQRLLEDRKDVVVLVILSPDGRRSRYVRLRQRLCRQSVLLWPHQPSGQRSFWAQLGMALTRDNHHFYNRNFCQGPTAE

[7] = target: T2, Toll-like receptor 7 (Homo sapiens); assay: Agonist activity at TLR7 in human PBMC assessed as induction of plasmacytoid dendritic cell maturation by measuring HLA-DR level at 0.1 uM after 6 hrs by flow cytometry; outline: as §2
[8] = target: T2, Toll-like receptor 7 (Homo sapiens); assay: Agonist activity at TLR7 in human PBMC assessed as induction of plasmacytoid dendritic cell maturation by measuring increase in HLA-DR level at 0.1 uM after 6 hrs by flow cytometry relative to control; outline: as §2
[9] = target: T2, Toll-like receptor 7 (Homo sapiens); assay: Agonist activity at TLR7 in human PBMC assessed as induction of plasmacytoid dendritic cell maturation by measuring increase in MHC-1 level at 0.1 uM after 6 hrs by flow cytometry relative to control; outline: as §2
[10] = target: T4, Toll-like receptor 8 (Homo sapiens) (UniProt Q9NR97); assay: Agonist activity at TLR8 in human PBMC assessed as TNFalpha level at 10 uM
T4 sequence (whole entry): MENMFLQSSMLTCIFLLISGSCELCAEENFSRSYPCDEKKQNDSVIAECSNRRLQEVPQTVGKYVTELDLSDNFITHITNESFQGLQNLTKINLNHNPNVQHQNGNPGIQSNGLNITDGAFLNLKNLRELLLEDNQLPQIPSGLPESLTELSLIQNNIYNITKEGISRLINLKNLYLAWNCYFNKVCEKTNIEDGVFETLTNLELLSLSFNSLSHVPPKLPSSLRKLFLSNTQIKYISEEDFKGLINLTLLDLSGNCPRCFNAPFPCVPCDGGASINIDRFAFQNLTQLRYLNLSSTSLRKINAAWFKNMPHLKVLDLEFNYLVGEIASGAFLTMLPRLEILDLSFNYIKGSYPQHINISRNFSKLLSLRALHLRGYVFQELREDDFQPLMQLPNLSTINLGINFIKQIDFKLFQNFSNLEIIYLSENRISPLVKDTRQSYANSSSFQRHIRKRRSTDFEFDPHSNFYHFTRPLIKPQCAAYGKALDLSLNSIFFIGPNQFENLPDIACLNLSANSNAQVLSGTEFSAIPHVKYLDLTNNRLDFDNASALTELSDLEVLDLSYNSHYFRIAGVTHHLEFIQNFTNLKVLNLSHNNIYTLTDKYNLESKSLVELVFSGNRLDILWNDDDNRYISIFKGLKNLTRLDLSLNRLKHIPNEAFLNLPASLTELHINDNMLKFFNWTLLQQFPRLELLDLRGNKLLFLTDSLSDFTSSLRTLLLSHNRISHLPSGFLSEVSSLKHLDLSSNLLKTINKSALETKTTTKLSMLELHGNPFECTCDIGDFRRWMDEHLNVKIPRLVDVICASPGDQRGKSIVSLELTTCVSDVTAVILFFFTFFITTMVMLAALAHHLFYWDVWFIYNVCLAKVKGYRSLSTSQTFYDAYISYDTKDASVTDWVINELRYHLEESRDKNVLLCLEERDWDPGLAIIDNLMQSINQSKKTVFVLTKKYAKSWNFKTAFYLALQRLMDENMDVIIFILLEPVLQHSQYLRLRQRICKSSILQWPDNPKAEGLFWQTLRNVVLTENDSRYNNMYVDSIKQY
Outline: (§3)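 TNFα secretion by hPBMCs across a μM dose range; MEC = lowest dose tested inducing cytokine, PC = dose giving highest level, PL = peak level at 10 μM. Data representative of one of three independent donors.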

[11] = target: TLR7 and TLR8 (Homo sapiens) (UniProt Q9NYK1+Q9NR97); assay: Agonist activity at TLR7/TLR8 in human PBMC assessed as IFN alpha level; outline: as §1
[12] = target: T4, Toll-like receptor 8 (Homo sapiens); assay: Agonist activity at TLR8 in human PBMC assessed as TNFalpha level; outline: as §3
[13] = target: T4, Toll-like receptor 8 (Homo sapiens); assay: Agonist activity at TLR8 in human PBMC assessed as induction of myeloid dendritic cell maturation by measuring increase in MHC-1 level at 0.1 uM after 6 hrs by flow cytometry relative to control; outline: as §2
[14] = target: T4, Toll-like receptor 8 (Homo sapiens); assay: Agonist activity at TLR8 in human PBMC assessed as induction of myeloid dendritic cell maturation by measuring increase in CD86 level at 0.1 uM after 6 hrs by flow cytometry relative to control; outline: as §2
[15] = target: T2, Toll-like receptor 7 (Homo sapiens); assay: Agonist activity at TLR7 in human PBMC assessed as induction of plasmacytoid dendritic cell maturation by measuring increase in CD86 level at 0.1 uM after 6 hrs by flow cytometry relative to control; outline: as §2

Row | EC50 (Toll-like receptor 7) | Activity [1] | Activity [2] | Activity [3] | Activity [4] | Activity [5] | Activity [6] | Activity [7] | fold change (FC) [8] | fold change (FC) [9] | fold change (FC) [13] | fold change (FC) [14] | fold change (FC) [15] | SMILES | Activity [10] | ECmax [11] | MEC [11] | MEC [12]
1 | 35.8 µM | 6210 pg/mL | – | inactive | inactive | inactive | inactive | – | 1.2 to 2.4 | 1.2 to 2.4 | – | – | – | CCC[C@@H](C)Oc1nc(N)c2[nH]c(=O)n(CC3CCNCC3)c2n1 | – | – | – | –
2 | – | 1410 pg/mL | – | – | – | – | – | – | – | – | 1.4 | 1.9 | – | CCOCc1nc2c(N)nc3ccccc3c2n1CC(C)(C)O | – | 10 µM | 0.08 µM | 2 µM
3 | 19.8 µM | 5900 pg/mL | – | – | – | inactive | inactive | – | 1.2 to 2.4 | 1.2 to 2.4 | – | – | 1.4 | CCCCOc1nc(N)c2[nH]c(=O)n(CC3CCNCC3)c2n1 | – | – | – | –

More lines, now with the values behind:

Row | SMILES | EC50 (Toll-like receptor 7) | Activity [1] | Activity [2] | Activity [3] | Activity [4] | Activity [5] | Activity [6] | Activity [7] | fold change (FC) [8] | fold change (FC) [9] | fold change (FC) [13] | fold change (FC) [14] | fold change (FC) [15] | Activity [10] | ECmax [11] | MEC [11] | MEC [12]
4 | CCC[C@H](C)Oc1nc(N)c2[nH]c(=O)n(CC3CCN(CCN)CC3)c2n1 | 6.71 µM | 4420 pg/mL | – | – | – | – | – | – | – | – | – | – | – | – | – | – | –
5 | COCCOc1nc(N)c2[nH]c(=O)n(CC3CCNCC3)c2n1 | > 500 µM | 2240 pg/mL | inactive | inactive | inactive | inactive | inactive | inactive | – | – | – | – | – | – | – | – | –
6 | COCCOc1nc(N)c2[nH]c(=O)n(Cc3ccccc3)c2n1 | 1.17 µM | 1440 pg/mL | – | – | – | – | – | – | – | – | – | – | – | 1660 pg/mL | 0.08 µM | 0.08 µM | 2 µM
